TRPC6 activator: activates the mouse TRPC6 cation channel. Q61143. HEK293-TRPC6 membrane potential dye fluorescence; hits give high values. B-score at 10 µM. 0.13% of 310,000 active. AID 2550;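 active means B-score of the integrated fluorescence ratio above library mean plus 3 SD, and starting fluorescence ratio within library mean plus 5 SD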;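 further: higher score means more depolarization so channel activation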
TRPC4 inh: TRPC4 (mouse) channel inhibition | 0.39% of 300,000 active | Q9QUQ5 | HEK293 TRPC4beta/mu-opioid, DAMGO-evoked Fluo4 calcium flux; hits give low values | B-score at 10 µM;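 active means B-score over 3 SD under the library average, no early fluorescence shift, positive overall ratio signal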
Target sequence (Q9QUQ5 whole entry, looked up): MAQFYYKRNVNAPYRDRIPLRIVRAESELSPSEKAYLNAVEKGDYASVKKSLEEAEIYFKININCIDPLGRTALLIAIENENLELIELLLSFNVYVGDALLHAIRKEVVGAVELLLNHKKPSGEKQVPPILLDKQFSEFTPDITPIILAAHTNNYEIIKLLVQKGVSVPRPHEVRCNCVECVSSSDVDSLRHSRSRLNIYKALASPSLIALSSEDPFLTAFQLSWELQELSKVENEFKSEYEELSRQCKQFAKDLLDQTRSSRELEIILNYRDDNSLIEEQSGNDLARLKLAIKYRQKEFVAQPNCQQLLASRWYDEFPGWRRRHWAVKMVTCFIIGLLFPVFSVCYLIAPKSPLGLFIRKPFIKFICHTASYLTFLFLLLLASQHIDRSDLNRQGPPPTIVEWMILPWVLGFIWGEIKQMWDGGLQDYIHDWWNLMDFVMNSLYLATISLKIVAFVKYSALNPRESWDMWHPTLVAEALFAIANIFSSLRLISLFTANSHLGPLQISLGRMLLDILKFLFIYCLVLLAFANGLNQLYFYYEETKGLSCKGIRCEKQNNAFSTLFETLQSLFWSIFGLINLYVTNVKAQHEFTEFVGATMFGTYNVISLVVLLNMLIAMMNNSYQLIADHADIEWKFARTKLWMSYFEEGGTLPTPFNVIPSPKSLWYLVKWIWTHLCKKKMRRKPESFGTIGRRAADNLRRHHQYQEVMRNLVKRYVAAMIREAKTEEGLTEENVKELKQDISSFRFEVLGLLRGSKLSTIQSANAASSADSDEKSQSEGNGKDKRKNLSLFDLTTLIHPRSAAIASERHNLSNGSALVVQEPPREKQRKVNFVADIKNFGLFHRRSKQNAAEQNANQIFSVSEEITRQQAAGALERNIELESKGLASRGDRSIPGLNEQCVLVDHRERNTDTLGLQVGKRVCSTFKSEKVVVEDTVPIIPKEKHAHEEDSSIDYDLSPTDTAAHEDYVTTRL
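material = TRPC4beta/mu-opioid receptor HEK293 cell line | probe or stimulus = sequential submaximal and maximal DAMGO stimulation | compound dosing = one concentration per compound | measured by = Fluo4 Ca2+ flux fluorescence | evaluation = integrated fluorescence ratio relative to baseline, converted to per-well B score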
TRPC6 inh: inhibitors of mouse TRPC6 channel; HEK293-TRPC6, membrane potential dye, ACh-evoked depolarization; hits give low values; B-score at 10 µM; 1.1% of 310,000 active;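 active means B-score under library mean minus 3 SD, initial fluorescence not abnormally high, positive integrated signal ratio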;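 further: B-score derived from integrated fluorescence ratio over the kinetic read; more negative B-score means stronger inhibition of depolarization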
TRPC4 act: opens the mouse TRPC4 cation channel; HEK293 TRPC4beta/mu-opioid, Fluo4 calcium fluorescence; hits give high values; 0.49% of 310,000 active; B-score at 10 µM;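 active means B-score above 5 SD of library B-scores, and initial fluorescence ratio not above library mean plus 5 SD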;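 further: positive B-score marks a calcium rise read as TRPC4 activation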
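system = HEK293 cells stably co-expressing mouse TRPC4beta and mu-opioid receptor | schedule = Fluo4 dye loading 45 min at room temperature, 110 s recording | measure = B-scored integrated calcium fluorescence ratio | signal = Fluo4 calcium-sensitive dye fluorescence, kinetic, 1 Hz baseline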
TRPC4 potent: allosteric potentiators of mouse TRPC4 channel; Q9QUQ5; HEK293 TRPC4beta/mu-opioid, DAMGO EC20, Fluo-4 Ca2+ flux; hits give high values; B-score at 10 µM; 0.42% of 310,000 active;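 active means B-score of calcium response area above 5 SD of library B-scores, with initial fluorescence ratio within 5 SD of library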
Numbers stand for hits; . = inactive. Sampled rows, rich in hits. Any-hit rate of the full collection: about 2.3%.

SMILES	TRPC6 activator	TRPC4 inh	TRPC6 inh	TRPC4 act	TRPC4 potent
N#Cc1cccc(Nc2c3c(nc4ccccc24)CCC3)c1	.	.	.	.	.
CN(C)CCCNc1oc(-c2ccc(Cl)cc2)nc1C#N	.	.	.	.	.
CCOc1ccccc1C(=O)NCCc1cnc[nH]1	.	.	.	.	17
COC(=O)c1ccc(/C=N\N2CCN(Cc3ccc(C)cc3)CC2)cc1	.	.	.	.	.
CCN1CCN(c2ccc(S(=O)(=O)N3CCOCC3)cc2NC(=O)c2ccc(C(F)(F)F)cc2)CC1	.	.	.	.	.
CCc1ccc(C(=O)NNC(=O)CCN2CCN(Cc3ccccc3)CC2)cc1	.	.	.	.	12
CC(=O)N1CCSc2ccc(S(=O)(=O)NCCc3ccc(Cl)cc3)cc21	.	.	.	.	.
COc1cccc(CNC(=O)CCC2CCCN(C/C=C/c3ccccc3OC)C2)c1 (stereo unspecified)	.	.	.	73	.
CCN1C(=O)CSC1=NC12CC3CC(CC(C3)C1)C2	.	-5	.	.	.
CN(C(=O)c1ccc(OC2CCN(CCc3ccccc3)CC2)cc1)C1CCOCC1	.	.	.	.	.
COc1ccc(CCN2C(=S)N(C)C(=O)C2CC(=O)Nc2ccc(F)cc2)cc1 (stereo unspecified)	.	.	.	120	.
CC[n+]1c(/C=C/N(C)c2ccccc2)oc2ccc(F)cc21	.	.	.	.	.
Oc1c(C=C2N=c3ccccc3=N2)sc(=S)n1-c1ccccc1	.	.	.	.	.
Cc1cc(C)cc(NC(=S)N2CCN(c3ncc(C(F)(F)F)cc3Cl)CC2)c1	.	.	.	141	.
CC(C)OCCCn1c(=N)c(C(N)=S)cc2c(=O)n3ccccc3nc21	.	.	-7.62	.	.
NC(=S)N/N=C/c1ccc(Br)o1	.	.	.	.	10
CC(=O)OC(C(=O)NCc1ccc2c(c1)OCO2)c1ccccc1Cl (stereo unspecified)	.	.	.	.	.
CCN1CCN(c2ncnc3sc(C)c(-c4ccccc4)c23)CC1	.	.	.	86	.
CCOc1ccc(-n2c(-c3ccccc3)c[n+]3c2CCCCC3)cc1	.	.	.	.	.
CCc1ccc(-n2c(=O)c3ccccc3n(CC(=O)NCc3ccco3)c2=O)cc1	.	.	.	.	.
COc1ccc(-c2csc(N(CCCN(C)C)C(=O)c3cccs3)n2)cc1	.	.	.	56	.
Cc1cc2cc(C#N)c(NCCNC(=S)NCCCN3CCOCC3)nc2cc1C	.	-6	.	.	.
NC(=NC1CCCCC1)c1ccc(Cl)cc1	.	-5	.	.	.
Cc1ccc(C2c3c(oc4ccc(Cl)cc4c3=O)C(=O)N2CCCN2CCOCC2)o1 (stereo unspecified)	.	.	.	.	.
CCC(C)NC(C(=O)Nc1ccc(Cl)c([N+](=O)[O-])c1)c1ccccc1 (stereo unspecified)	.	-7	.	.	.
SMILES	TRPC6 activator	TRPC4 inh	TRPC6 inh	TRPC4 act	TRPC4 potent
COCCNc1nc(-c2ccccc2)nc2ccccc12	.	-5	.	.	.
Cn1c2ccccc2c(=O)c2c(=O)n(C3CCCCC3)c(-c3ccco3)nc21	.	.	.	116	.
COc1ccc(C(=O)C2CCCN(Cc3cn(C)nc3-c3ccccc3)C2)cc1F (stereo unspecified)	.	.	.	.	.
O=C(c1cc(COc2ccc(F)cc2Cl)on1)N(CCO)Cc1cccs1	.	.	.	.	11
CCOC(=O)c1nnc(-c2ccccc2)nc1NCc1ccccc1	.	.	.	.	.
CCCCn1c(N)c(N(CCOC)C(=O)COC(=O)c2ccccc2OCC)c(=O)[nH]c1=O	.	.	.	.	.
Clc1ccc2nc(CN3CCCc4ccccc43)cn2c1	.	.	.	.	21
Cc1ccc(-c2cc(-c3ccccc3)nc(NN)n2)cc1	.	.	.	.	12
Clc1cccc(OCCOCCN2CCNCC2)c1Cl	.	.	.	44	.
Cc1nn(C)cc1/C=N/NC(=O)C(C)(C)Oc1ccc(Cl)cc1	.	.	.	.	11
CC1CC(C)CN(CCCNC(=O)C2CCN(S(=O)(=O)N3CCCCC3)CC2)C1 (stereo unspecified)	.	.	.	59	.
COc1ccc(OC)c(Nc2c3c(nc4ccccc24)CCC3)c1	.	-5	.	.	.
COc1ccccc1CNC(=O)c1nccnc1CO	.	.	.	.	.
CCOC(=O)C1(Cc2ccccc2)CCN(Cc2cccn2-c2cccnc2)CC1	.	.	.	45	.
NC(=O)N/N=C1\c2ccccc2-c2c(C(N)=O)cccc21	.	-5	.	.	.
NC(=O)c1nsc(C(=O)N(Cc2ccccc2Cl)C(C(=O)NCC2CCCO2)c2ccc(O)cc2)c1N (stereo unspecified)	.	-8	.	.	.
COc1ccccc1N1CCN(Cc2cc(=O)c(OCC(=O)NC3CCCC3)co2)CC1	.	.	.	.	108
Cc1ccccc1N(CC(=O)NCc1ccco1)C(=O)CCC(=O)Nc1nccs1	.	.	.	.	.
Cc1cccc(NC2CCCCC2NS(=O)(=O)c2ccccc2)c1 (stereo unspecified)	.	.	.	.	13
NC(=O)NC(=O)COC(=O)/C=C/c1cccc(Br)c1	.	.	.	.	.
Clc1cccc(OCCN2CCNCC2)c1	.	.	.	97	.
CCOc1ccc(C(C(=O)NCC2CCCO2)N(Cc2ccccc2)C(=O)c2snc(C(N)=O)c2N)cc1 (stereo unspecified)	.	.	.	.	.
O=[N+]([O-])c1ccc(-c2cn(-c3ccccc3)c(=S)[nH]2)cc1	.	.	.	.	.
Cc1ccn2c(NC3CCCCC3)c(C(C)C)nc2c1	.	-7	.	.	.
COc1ccccc1C(c1nnnn1C(C)(C)C)N1CCN(Cc2ccncc2)CC1 (stereo unspecified)	.	.	.	.	.
SMILES	TRPC6 activator	TRPC4 inh	TRPC6 inh	TRPC4 act	TRPC4 potent
CC(C)(C)n1nnnc1C(c1ccc(Cl)cc1)N(Cc1cccnc1)Cc1ccco1 (stereo unspecified)	.	.	.	.	42
CCN1CCN(c2ccc(S(=O)(=O)N3CCCCC3)cc2NC(=O)COc2ccc(F)cc2Cl)CC1	.	.	.	.	12
CCN(CC)CCSc1nc(O)c(-c2ccccc2)c(=O)n1-c1ccccc1	.	.	.	.	.
Cc1ccc(-n2nc3c(=O)n(C(C)C(=O)NCc4ccco4)nc(C)c3c2C)cc1 (stereo unspecified)	.	.	.	.	.
CN1C(=O)CSC1=Nc1ccc(Br)cc1	.	.	.	.	.
Cc1cc(=O)oc(C)c1C(=O)OC(C(=O)c1ccccc1)c1ccccc1 (stereo unspecified)	.	.	.	.	.

Source: PubChem BioAssay
